From PubChem BioAssay AID719 (SRMLSC, 2007)
About 940 (1.1%) of roughly 85,000 compounds were called active. For the sample, actives were picked, then their nearest neighbours and some compounds at random. A number with no mark means an inactive call.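 Rule for the calls: active = viability at or below 50% in the single dose screen; inactive = viability above 50%.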

Experiment: antiproliferative effect on LL 47 fibroblasts – human, LL 47 cells, CellTiter-Glo luminescence, primary screen (AID 719);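 note: compound exposure lasted 72 h before the ATP readout; 100% = median luminescence of untreated cell-only wells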
Conditions: LL 47 human lung fibroblast viability, ATP luminescence; at 10 µM; hits give low values
How it was run: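 Material: human lung fibroblast line LL 47, low passage; Evaluation: viability percentage against median untreated-cell control; Buffer or medium: 15% FBS in IMEM; Incubation: 72 h compound exposure at 37 °C after overnight plating; Dosing: 0.1% DMSO in all compound wells; Measured by: CellTiter-Glo luminescence.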

SMILES	viability
CCNC(=O)NC(=O)C(C)OC(=O)c1cc(S(=O)(=O)N2CCCCCC2)ccc1OC (stereo not drawn)	94.5%
Cc1ccccc1N1CCN(CCCOc2ccc3c(C)cc(=O)oc3c2)CC1	94%
O=C1C=C(c2ccc(Cl)cc2)C(=O)N1Nc1ccccc1	49.3% (active)
Cc1cc(C)c2c(n1)nn1c(N3CCOCC3)cc(C)nc21	82.4%
CCOC(=O)c1c(N=CN(C)C)c(C#N)c2n1CCCC2	98.2%
OC(CN=c1sc2ccccc2n1CC(O)COc1ccccc1)COc1ccccc1 (stereo not drawn)	86%
CC(C)c1nc2ccc(C(=O)O)cc2[nH]1	98.8%
COc1ccccc1N1CCN(C(=O)CN(Cc2ccc(Cl)cc2)S(C)(=O)=O)CC1	98.3%
O=C1CCCCC(=O)c2ccccc2N1	96.7%
N#CC1=C(N)N(c2ccccc2)C2=C(C(=O)CCC2)C1c1ccccc1 (stereo not drawn)	93.1%
CN1CCN(CC(=O)Nc2sc3c(c2C#N)CCC(C(C)(C)C)C3)CC1 (stereo not drawn)	2.62% (active)
Cc1ccc(NC(=O)CCN2CCc3ccccc3C2)cc1	94.5%
COC(=O)CSc1nc2c(c(C3CC=CCC3)c1C#N)CCC2 (stereo not drawn)	101%
O=C(Nc1ccccc1-c1nnn(CC(=O)N2CCCc3ccccc32)n1)c1cccc(Cl)c1	52.5%
CC1=C/C(=N\OS(=O)(=O)c2ccccc2)C=CC1=O	1.44% (active)
COc1cccc(-c2nnc(NC(=O)c3ccc(S(=O)(=O)N(CC(C)C)CC(C)C)cc3)o2)c1	8.59% (active)
OC(CNCC1CCCO1)Cn1c2ccc(Br)cc2c2cc(Br)ccc21 (stereo not drawn)	2.96% (active)
CCOC(=O)CSc1nnc(CNC(=O)c2ccco2)n1-c1ccc(F)cc1	103%
Cc1cccc(OCCCC(=O)Nc2ccc(S(=O)(=O)N3CCCC3)cc2)c1	98.6%
CC(=O)Nc1ccc(S(=O)(=O)N2CCN(C(=O)c3ccccc3F)CC2)cc1	105%
COc1ccc(C(=O)Nc2ccc(F)cc2F)cc1	99.5%

SMILES	viability
CCOc1cccc(-c2nnc3sc(COc4ccc(OC)cc4)nn23)c1	99.8%
COc1ccc(C2CC(c3cccs3)=Nc3ccccc3S2)cc1OC (stereo not drawn)	93.6%
COC(=O)C(NC(C)=O)(Nc1nc2c(s1)CCCC2)C(F)(F)F (stereo not drawn)	103%
COc1ccc(-c2nc3ccccc3n2CCC(C)C)cc1OC	99.3%
CC(=O)NC1=NN(C(C)=O)C(C)(c2ccc(Cl)s2)S1 (stereo not drawn)	67.1%
COCCCn1c(SCC(=O)Nc2ccccc2)nnc1-c1ccncc1	108%
CN(C)c1ccnc2sc3c(=O)n(-c4ccc(Cl)cc4)cnc3c12	102%
Cc1sc2nc(SCC(N)=O)n(C)c(=O)c2c1C	93.8%
O=C(NCCN1CCOCC1)c1c(F)c(F)c(F)c(F)c1F	97.6%
O=C(Nc1cccc(F)c1)c1ccc(S(=O)(=O)N2CCCC2)cc1	109%
CO/N=C(/CS(=O)(=O)c1ccc(Br)cc1)c1ccc(OC)cc1	90.9%
CCCCCCc1cc2cc(-c3nnc(-c4cccc(OC)c4)o3)c(=O)oc2cc1O	64.8%
COc1ccc(-c2cc(C(F)(F)F)nc(S(C)(=O)=O)n2)cc1OC	2.93% (active)
O=C(CCS(=O)(=O)c1ccccc1)Nc1nc2c(s1)CCCC2	47.7% (active)
CCn1nnnc1SCC(=O)c1ccc(C)cc1C	99.4%
COc1cccc(NC(=O)Cc2ccc(C)cc2)c1	91.5%
Cn1c(=O)n(C)c2cc(C(=O)Nc3ccc4c(c3)OCO4)ccc21	48.5% (active)
Cc1ccc(C(=O)NCC2CCCO2)o1 (stereo not drawn)	101%
CC(C)(C)NC(=O)Cn1c(SCC(=O)Nc2nccs2)nc2ccccc21	93.8%
Fc1ccc(-n2c(Cc3ccccc3)nnc2SCc2nc(-c3ccc(Cl)cc3)no2)cc1	111%
Cc1ccc(OCC(=O)N/N=C\c2ccco2)c(C)c1	108%

SMILES	viability
CN(Cc1ccccc1)C(=O)COc1ccccc1	104%
O=C(Cn1cnc2c(nnn2Cc2ccc(F)cc2)c1=O)NCc1ccc2c(c1)OCO2	93.2%
CCOc1cc(N2CCOCC2)c(OCC)cc1NC(=O)COC(=O)[C@H](Cc1c[nH]c2ccccc12)NC(C)=O	105%
CCOC(=O)N1CCN(S(=O)(=O)c2ccc(C(=O)Nc3ccc(F)cc3F)cc2)CC1	47.5% (active)
C=CCn1c(SCC(=O)/C(C#N)=C(\C)N)nc2sc(C)c(C)c2c1=O	34.3% (active)
COC(=O)Nc1nc2ccc(Sc3ccccc3)cc2[nH]1	47.2% (active)
Nc1c(C(=O)NCc2ccccc2)nnn1Cc1cccc(Cl)c1	44.6% (active)
C=C1c2cc(CC)ccc2NC(=O)N1c1ccc(C)cc1	102%
CCN1CCN(C(c2cccnc2)c2cc(Cl)c3cccnc3c2O)CC1 (stereo not drawn)	75.3%
Fc1ccccc1/C=C1\CCCC2=C1Nc1ncnn1C2c1ccccc1F (stereo not drawn)	3.89% (active)
CCOC(=O)Nc1sc(C(=O)N(C)C)c(C)c1C(=O)OCC	89.5%
CC1CCc2c(sc3nc4n(c(=O)c23)CCS4)C1 (stereo not drawn)	104%
N/C(=N\OC(=O)Nc1ccc(Cl)c(Cl)c1)c1ncc(C(F)(F)F)cc1Cl	97.2%
CCNc1nc(NC(C)C)nc(OCCOC(=O)c2ccccc2)n1	108%
CC(C)Cc1nc(N2CCOCC2)c(C#N)c2c1CCC2	90.7%
COC(=O)c1cc2nc(-c3ccccc3)cc(C(F)(F)F)n2n1	97.7%
Cc1cc(C)n(-c2nnc(C)n2NC(=O)c2cccc(Cl)c2)n1	94.7%
CC1=NN(/C(=N\c2nnc(C)s2)Nc2ccccc2)[C@H](c2ccc(C)cc2)S1	89.1%
Cc1ccc(-c2cc(C(=O)NCC3CCCO3)c3ccccc3n2)o1 (stereo not drawn)	98.3%
CN(C)CCNC(CC(=O)Nc1ccc(Cl)c(Cl)c1)C(=O)O (stereo not drawn)	102%
O=C(CSc1nnc(Cc2ccccc2)n1-c1ccccc1)N1CCOCC1	109%
